Source: PubChem BioAssay
A selection: hits, their analogues and other compounds. The true share with any hit is near 4.2%.
FXN GAA850 act – frataxin GAA850 promoter activation. AID 540364. activation, % at 6 µM. 360,000 compounds, 0.56% hits. HEK293 lucGAA850 FXN promoter luciferase reporter, 24 h; percent of 10 µM SAHA response;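 active = activation above the average of all compounds screened plus 3 SD, cutoff fixed separately per campaign, cut at about 7.5% in these data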
SENP1 FRET inh – SENP1 (human) catalytic domain inhibition. Q9P0U3. inhibition, % at 10 µM. 360,000 compounds, 0.21% hits. recombinant SENP1 catalytic domain, CyPet-SUMO1-YPet FRET cleavage;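 active = inhibition at least 30% at 10 µM, raw YFP signal under a set limit, fluorescence ratio 0.5 to 1.5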
Target sequence (Q9P0U3 419-644 limits assumed): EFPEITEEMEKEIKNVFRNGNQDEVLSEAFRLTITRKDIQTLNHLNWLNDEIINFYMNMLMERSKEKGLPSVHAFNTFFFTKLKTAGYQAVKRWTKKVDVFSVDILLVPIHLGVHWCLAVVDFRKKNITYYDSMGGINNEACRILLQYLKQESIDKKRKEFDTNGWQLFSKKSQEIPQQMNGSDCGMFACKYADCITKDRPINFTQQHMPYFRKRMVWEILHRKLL
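Compound: 10 µM single point, 0.5% DMSO; Test system: hSENP1 catalytic domain, recombinant; Timing: 50 min reaction at room temperature; Technique: FRET, CFP and YFP emission; Control set: no-enzyme wells low, DMSO-plus-enzyme wells high control.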
CTSL1 counter – counter-screen for PFM18AAP inhibitors: inhibitors of F. hepatica cathepsin L1. recombinant F. hepatica cathepsin L1, Z-Leu-Arg-MCA fluorescence. inhibition, % at 5.96 µM. 300,000 compounds, 0.49% hits. AID 1906;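 active = inhibition above the mean of all tested compounds plus 3 SD, set per screening campaign, cut at about 17% in these data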
M18AAP inhibitor – blocks P. falciparum M18 aspartyl aminopeptidase. recombinant PfM18AAP, H-Glu-NHMec fluorogenic cleavage. inhibition, % at 7.35 µM. 290,000 compounds, 1.2% hits;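 active = inhibition above the campaign mean inhibition over all tested compounds plus 3 SD, cut at about 28% in these data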
HDAC3 inh – human HDAC3 inhibition. O15379. recombinant HDAC3, fluorogenic peptide/trypsin coupled, fluorescence. inhibition, % at 8.3 µM. 320,000 compounds, 0.15% hits. AID 2718; in the data active = inhibition above about 26%, passing the limit was not always enough; inconclusive = no clear call, values can overlap the other calls
Target sequence (O15379 whole entry, looked up): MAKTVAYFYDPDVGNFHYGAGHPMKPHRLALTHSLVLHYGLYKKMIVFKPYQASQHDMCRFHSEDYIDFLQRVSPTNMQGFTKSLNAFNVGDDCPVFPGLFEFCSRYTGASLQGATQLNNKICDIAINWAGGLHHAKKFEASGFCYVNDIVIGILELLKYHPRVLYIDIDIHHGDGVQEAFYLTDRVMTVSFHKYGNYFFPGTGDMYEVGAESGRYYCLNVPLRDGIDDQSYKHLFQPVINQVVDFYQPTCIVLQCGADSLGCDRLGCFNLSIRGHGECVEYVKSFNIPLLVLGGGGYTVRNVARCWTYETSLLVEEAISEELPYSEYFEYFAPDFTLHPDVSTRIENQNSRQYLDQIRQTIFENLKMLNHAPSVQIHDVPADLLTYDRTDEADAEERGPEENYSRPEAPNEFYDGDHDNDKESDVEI
AHR act – activators of human aryl hydrocarbon receptor; AHR-responsive luciferase reporter cells, luminescence; AID 2796; 320,000 compounds, 2.5% hits; P35869; activation, % at 5 µM; in the data active = activation above about 47%
Each line names hits and unclear results; the compound was inactive in the other large screens.

COc1cc(/C=C/[N+](=O)[O-])ccc1OC(=O)/C=C/c1ccc(F)cc1	FXN GAA850 act 8.7
CC(=O)Nc1cc(-c2ccccc2)cn2c(-c3cccc(C(C)=O)c3)cnc12	none (no result: CTSL1 counter, M18AAP inhibitor, HDAC3 inh, AHR act)
NC(=S)NN=Cc1ccc(-c2ccc(S(=O)(=O)Nc3ncccn3)cc2)o1	none (no result: CTSL1 counter, M18AAP inhibitor, HDAC3 inh)
C=CC[C@@H](CC(=O)N(CCO)Cc1ccccc1)C(=O)N[C@@H](COC(=O)[C@@H](CC=C)Cc1ccc(F)cc1)Cc1c[nH]c2ccccc12	HDAC3 inh 39.5 (no result: CTSL1 counter, M18AAP inhibitor)
CCOc1ccc2[nH]c3c(N4CCC5(CC4)OCCO5)ncnc3c2c1	AHR act 71 (no result: FXN GAA850 act, SENP1 FRET inh)
CCN(CC)c1ccc(C(=O)NNC(=O)CCl)cc1	CTSL1 counter 58
O=c1cc(-c2cccc(Br)c2)oc2cccc(O)c12	AHR act 49 (no result: M18AAP inhibitor)
COc1ccc(C(=O)N/N=C/c2ccc(N(C)c3ccccc3)cc2)cc1	none (no result: M18AAP inhibitor)
CCn1c(O)c(N=NC(=O)CNc2ccc(C)cc2)c2ccccc21	AHR act 67.0
CN(CC(=O)Nc1ccccc1Br)C(=O)c1ccccc1OCc1ccccc1Cl	none (no result: CTSL1 counter, M18AAP inhibitor, HDAC3 inh, AHR act)
C=CC[C@H](CC(=O)N(CCO)Cc1ccccc1)C(=O)N[C@@H](COC(=O)[C@@H](CC=C)Cc1ccc(F)cc1)Cc1c[nH]c2ccccc12	HDAC3 inh 38.9 (no result: CTSL1 counter, M18AAP inhibitor)
COc1ccccc1CC(=O)Nc1cc2oc3ccccc3c2cc1OC	none
COC(=O)c1cc(Br)c(=O)n(CCc2ccc(F)cc2)c1	AHR act 56.4
O=C(N/N=C/c1ccccc1C(=O)O)c1cccc(S(=O)(=O)Nc2cc(Cl)ccc2Cl)c1	none
C[C@@H]1CN([C@H](C)CO)C(=O)CCCn2nncc2CO[C@H]1CN(C)Cc1ccc(O)cc1	none (no result: CTSL1 counter, M18AAP inhibitor, HDAC3 inh, AHR act)
C=CCn1c(CSc2nnc(-c3ccccc3)n2C)n[nH]c1=S	CTSL1 counter 28
C(#Cc1c(-c2ccsc2)sc2ccccc12)c1ccsc1	AHR act 71.8 (no result: CTSL1 counter, M18AAP inhibitor)
Nc1c(C(=O)c2ccc(Br)s2)oc2ccccc12	AHR act 68
CCOc1cc(C(=O)NCCCn2ccnc2)cc(OCC)c1OCC	AHR act 50
COc1cc(/C=C2\CCC(C)C3=C(c4cc(OC)c(OC)c(OC)c4)C(C#N)=C(N)OC32)cc(OC)c1OC (stereo unspecified)	none (no result: CTSL1 counter, M18AAP inhibitor, HDAC3 inh, AHR act)
O=C(Nc1ccc2c(c1)OCO2)c1noc2c1CCCC2	AHR act 55
CC(=O)Nc1cccc(NC(=O)c2ccccc2OCc2ccccc2)c1	none
NC(=S)N/N=C/c1ccc(-c2ccc(Cl)c(Cl)c2)o1	CTSL1 counter 23, AHR act 48
CCCCC[C@@H](C)N1C[C@H](COCc2ccccc2)Oc2cc(N3CCC[C@H]3CO)ccc2S1(=O)=O	none (no result: FXN GAA850 act, CTSL1 counter, M18AAP inhibitor, HDAC3 inh, AHR act)
CN1CC[C@@H]2C(=O)N3CCc4ccc(-c5ccc6c(c5)OCO6)cc4[C@@H]3C[C@@H]21	none (no result: CTSL1 counter, M18AAP inhibitor, HDAC3 inh, AHR act)
c1ccc2c(c1)Sc1cnccc1N2CC1CO1 (stereo unspecified)	none (no result: CTSL1 counter, M18AAP inhibitor, HDAC3 inh, AHR act)
CN(Cc1ccccc1)C(=O)c1ccc(NC(=O)C2CCCN(C(=O)OC(C)(C)C)C2)cc1 (stereo unspecified)	none (no result: CTSL1 counter, M18AAP inhibitor)
N#CCCN(C(=O)COC(=O)CCc1c[nH]c2ccccc12)c1ccccc1	none (no result: M18AAP inhibitor, HDAC3 inh)
CC[C@]12c3[nH]c4ccc(Cl)cc4c3CCN1C(=O)[C@@H](CC(=O)NCCc1ccccn1)C[C@@H]2C(=O)N1CCN(C(=O)c2ccco2)CC1	none (no result: CTSL1 counter, M18AAP inhibitor, HDAC3 inh, AHR act)
COc1cc2[nH]c(C(=O)NCc3ccccc3)cc2c(OC)c1OC	none
C=CCC[C@H](Cc1ccc(F)cc1)C(=O)OC[C@@H](NC(=O)[C@@H](CC=C)CC(=O)N[C@@H](CO)Cc1ccccc1)C(C)(C)C	HDAC3 inh 32 (no result: CTSL1 counter, M18AAP inhibitor)
O=C(Nc1ccccc1)c1ncoc1-c1ccc(Cl)cc1	AHR act 56.9
Cc1cnc(NC(=O)CSc2ccc(Cl)cc2)s1	none
Cn1c(=O)c2c(nc(OC3CCCCCC3)n2C)n(C)c1=O	none (no result: CTSL1 counter, M18AAP inhibitor, HDAC3 inh, AHR act)
Cc1ccc(S(=O)(=O)Nc2cc3c(C(=O)Nc4ccccc4)c(C)oc3c3ccccc23)cc1	AHR act 64
NC1=NC(=O)/C(=C\c2ccc(-c3ccc(Cl)cc3)o2)S1	AHR act 51.0
COCc1nnc(NC(=O)CCS(=O)(=O)c2ccccc2)s1	none
Cn1c2ccccc2c2cc(C(=O)NNC(=O)CCl)sc21	CTSL1 counter 94, AHR act 62
CC(=O)Nc1nonc1NC(=O)CSc1ccccn1	none
N#Cc1ccccc1OCC(=O)Nc1nnc(C2CC2)s1	AHR act 64 (no result: CTSL1 counter, M18AAP inhibitor)
Cc1cc(Cl)n2ncc(-c3ccccc3)c2n1	none
CCSc1nncn1/N=C/c1ccc(OC)c(OC)c1	AHR act 48
CCOC(=O)c1cc(-c2ccc(OC(F)F)cc2)nc2nc(SC)[nH]c(=O)c12	none
CC(OC(=O)c1ccc(=O)n(Cc2ccccc2)n1)C(=O)Nc1cccc(Cl)c1 (stereo unspecified)	CTSL1 counter 16.8 (no result: M18AAP inhibitor)
Cc1ccccc1NC(=O)CC1C(=O)Nc2ccccc2N1CC(=O)N(C)C1CCS(=O)(=O)C1 (stereo unspecified)	AHR act 60 (no result: CTSL1 counter, M18AAP inhibitor, HDAC3 inh)
COC(=O)c1c(-c2ccccc2)noc1-c1ccccc1	AHR act 53 (no result: M18AAP inhibitor)
FC(F)(F)c1nc(N2CCN(c3ccccc3)CC2)nc2c1CCCCC2	AHR act 65.5
O=C(C[C@H]1C(=O)N(CCc2ccccc2)C[C@@H]1Cc1ccccc1)Nc1ccccc1	none
COc1ccc(NS(=O)(=O)c2cc(NC(=O)c3ccc(=O)[nH]c3)ccc2N2CCCC2)cc1	none
CCCCn1c(SCC(=O)NNC(=O)c2ccccc2)n[nH]c1=O	none (no result: CTSL1 counter, M18AAP inhibitor)
O=[N+]([O-])c1ccc(-c2nc(C(Cl)Cl)c3ccccc3n2)cc1	AHR act 74.9
COc1cccc(C(=O)NNC2=CC(=O)CC(C)(C)C2)c1	M18AAP inhibitor 31
CCOC(=O)[C@]12CCC=C1N(Cc1ccc3c(c1)OCO3)C(=O)[C@H](CC(=O)NCCC(C)C)C2	none (no result: FXN GAA850 act, CTSL1 counter, M18AAP inhibitor, HDAC3 inh, AHR act)
O=C1NC(=Nc2ccccc2)S/C1=C\c1cccs1	AHR act 72
CC(=O)c1cc2c(cc1NC(=O)c1ccc(Cl)cc1)OCCO2	none
O=C(O)c1ccc(N/N=C/c2ccc(OC(=O)c3cccc(Cl)c3)cc2)cc1	CTSL1 counter 18
N/C(=N\OC(=O)c1cccc(Cl)c1)c1ccccn1	AHR act 70
N/C(=N\c1nc2ccccc2o1)NC(=O)c1ccccc1NC(=O)c1ccccc1	AHR act 65.6
COc1ccc(COc2cccc3ccc(C)nc23)cc1F	none
O=C(NC(Cc1ccccc1)C(=O)NCCc1ccccn1)c1ccccc1 (stereo unspecified)	none
C/C(=N\Nc1ncc(Cl)cc1Cl)c1ccc(OC(F)F)cc1	AHR act 63
CCOCc1nnc(NC(=O)CSc2ccccc2)s1	none
O=c1oc2c(O)c(O)cc3c(=O)oc4c(O)c(O)cc1c4c23	M18AAP inhibitor 29.5
C=CC[C@@H](CC(=O)N(CCO)Cc1ccccc1)C(=O)NC[C@@H](OC(=O)[C@@H](CC=C)CC(=O)OC(C)(C)C)c1ccccc1	none (no result: CTSL1 counter, M18AAP inhibitor)
O=C(C1CCCC1)N1CCCC(Nc2ccc(F)cc2)C1 (stereo unspecified)	none
C=CCN(CC=C)Cc1c(C)[nH]c2ccc(C(=O)OCC)cc2c1=O	CTSL1 counter 20
Nc1c(NCc2ccccc2)c2ccccc2oc1=O	M18AAP inhibitor 29.7
Fc1ccccc1Nc1nc(N2CCOCC2)nc(N2CCOCC2)n1	none (no result: CTSL1 counter, AHR act)
Cc1ccc2occ(/C=N/NC(=O)c3ccc(O)cc3)c(=O)c2c1	HDAC3 inh 81.6 (no result: CTSL1 counter, AHR act)
